Data from ChEMBL document CHEMBL4152210, “Design, synthesis, anti-lung cancer activity, and chemosensitization of tumor-selective MCACs based on ROS-mediated JNK pathway activation and NF-κB pathway inhibition” (Eur J Med Chem, 2018).
Calls of active or inactive are those of the source. The calls are words filed in the database; no cut-off is given here.

Legend:
NCI-H460 = assay: Cytotoxicity against human H460 cells assessed as reduction in cell viability after 72 hrs by MTT assay; format: functional, cell-based; settings: NCI-H460, 72 h
Outline: (§1)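 Cells in RPMI 1640 with 10% heat-inactivated FBS and penicillin/streptomycin at 37 °C, 5% CO2. Seeded at 4000 per well, adhered overnight, then exposed to graded compound concentrations in triplicate wells for 72 h. MTT (5 mg/mL stock) added for 4 h, dissolved in DMSO, A490 read. IC50 is the concentration reducing viability by 50% versus untreated control.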

NCI-H1650 = assay: Cytotoxicity against human NCI-H1650 cells assessed as reduction in cell viability after 72 hrs by MTT assay; format: functional, cell-based; settings: NCI-H1650, 72 h; outline: as §1
[1] = Selectivity index, ratio of IC50 for human HL7702 cells to IC50 for human H460 cells; format: toxicity
Outline: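 Selectivity index taken as the logarithm of the ratio of the HL7702 IC50 to the cancer-line IC50. […] Not calculated when an IC50 was lacking.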

[2] = target: Mitogen-activated protein kinase 8/9 (Homo sapiens) (UniProt P45983+P45984); assay: Induction of JNK 1/2 phosphorylatyion in human A549 cells after 6 hrs by Western blot analysis; format: cell-based
Outline: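 A549 exposed at 10 µM for varying times, or at various concentrations for 6 h. Inhibition arms pretreated 1 h with SP600125 (10 µM) or NAC (5 mM) before 10 µM for 6 h. Lysates run on 10% SDS-PAGE and transferred to PVDF. p-JNK probed, GAPDH as loading control.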

[3] = target: T1, NF-kappa-B inhibitor alpha (Homo sapiens) (UniProt P25963); assay: Inhibition of TNF-alpha induced IkappaBalpha degradation in human A549 cells at 1 to 10 uM preincubated for 1 hr followed by TNF-alpha addition and measured after 15 mins by Western blot analysis; format: cell-based
T1 sequence (whole entry): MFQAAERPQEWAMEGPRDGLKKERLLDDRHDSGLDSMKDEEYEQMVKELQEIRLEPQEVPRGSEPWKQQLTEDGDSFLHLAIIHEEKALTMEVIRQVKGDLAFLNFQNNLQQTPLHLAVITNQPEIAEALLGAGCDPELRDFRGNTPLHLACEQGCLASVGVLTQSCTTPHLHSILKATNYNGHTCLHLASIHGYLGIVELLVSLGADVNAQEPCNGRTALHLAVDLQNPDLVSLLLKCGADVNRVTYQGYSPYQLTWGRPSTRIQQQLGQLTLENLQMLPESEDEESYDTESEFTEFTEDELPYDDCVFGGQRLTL
Outline: (§2)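 A549 preincubated 1 h at 1, 5 or 10 µM, or with BMS345541 (20 µM), then stimulated with TNFα (1 ng/mL) for 15 min. NAC arm: 5 mM NAC for 1 h, then 10 µM for 1 h. IκBα detected by western blot, GAPDH as loading control.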

[4] = target: T1, NF-kappa-B inhibitor alpha (Homo sapiens); assay: Inhibition of TNF-alpha induced IkappaBalpha degradation in human A549 cells at 10 uM pretreated with 5 mM NAC for 1 hr followed by compound addition and measured after 1 hr by Western blot analysis; format: cell-based; outline: as §2
A549 [5] = assay: Antiproliferative activity against human A549 cells harboring IKKbeta at 6.67 to 60 uM after 24 hrs by MTT assay; format: functional, cell-based
Outline: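 A549 (seeded 3 × 10^5 per well, overnight) transfected with IKKβ plasmid or empty vector using lipofectamine 2000 in serum-free medium for 6 h, then moved to 1640 with 10% FBS. Treated at 60, 20 or 6.67 µM for 24 h. MTT (5 mg/mL stock) added for 4 h, formazan dissolved in DMSO, absorbance read at 490 nm.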

A549 [6] = assay: Chemosensitization activity in human A549 cells assessed as inhibition of clonogenic growth at 0.25 uM in presence of 0.74 uM cisplatin incubated for 2 days followed by replacement of growth media and measured after 8 days by crystal violet staining-based assay relative to control; format: functional
Outline: (§3)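 A549 seeded at 1000 cells per well in 6-well plates, exposed to drug alone or combined with cisplatin or 5-Fu over a concentration series. Drug-containing medium replaced after 2 days. After a further 8 days, fixed with 1% methanol/1% formaldehyde and stained with 0.5% crystal violet. Percent inhibition at each concentration calculated relative to control.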

A549 [7] = assay: Chemosensitization activity in human A549 cells assessed as inhibition of clonogenic growth at 0.5 uM in presence of 0.74 uM cisplatin incubated for 2 days followed by replacement of growth media and measured after 8 days by crystal violet staining-based assay relative to control; format: functional; outline: as §3
A549 [8] = assay: Chemosensitization activity in human A549 cells assessed as inhibition of clonogenic growth at 1 uM in presence of 0.74 uM cisplatin incubated for 2 days followed by replacement of growth media and measured after 8 days by crystal violet staining-based assay relative to control; format: functional; outline: as §3
A549 [9] = assay: Anticlonogenic activity against human A549 cells assessed as inhibition of clonogenic growth at 0.5 uM incubated for 2 days followed by replacement of growth media and measured after 8 days by crystal violet staining-based assay relative to control; format: functional; outline: as §3
A549 [10] = assay: Induction of apoptosis in human A549 cells at 10 uM pretreated with 5 mM NAC for 1 hr followed by compound addition and measured after 24 hrs by Annexin V-FITC/propidium iodide staining based flow cytometric analysis; format: functional, cell-based
Outline: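 A549 treated 24 h at 1, 5 or 10 µM, with BMS345541 20 µM as control. Inhibitor arms pretreated 1 h with NAC (5 mM) or SP600125 (10 µM) before 10 µM. Cells harvested with EDTA-free trypsin, stained with FITC Annexin V and PI for 15 min at room temperature in the dark, analysed by flow cytometry.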

Chain of Mitogen-activated protein kinase 8/9 (Homo sapiens) (P45983 whole entry, looked up): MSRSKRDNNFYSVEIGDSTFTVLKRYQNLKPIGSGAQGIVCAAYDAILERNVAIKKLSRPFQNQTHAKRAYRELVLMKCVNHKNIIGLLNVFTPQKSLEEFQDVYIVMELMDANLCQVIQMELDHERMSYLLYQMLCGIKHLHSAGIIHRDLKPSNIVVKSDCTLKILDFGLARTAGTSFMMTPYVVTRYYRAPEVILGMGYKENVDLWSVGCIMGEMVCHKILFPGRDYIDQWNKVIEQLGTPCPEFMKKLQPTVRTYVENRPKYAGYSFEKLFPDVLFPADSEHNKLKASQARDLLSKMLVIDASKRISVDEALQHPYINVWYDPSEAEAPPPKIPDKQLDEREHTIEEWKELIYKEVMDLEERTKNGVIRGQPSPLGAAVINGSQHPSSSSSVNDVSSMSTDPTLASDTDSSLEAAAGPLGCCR
Chain of Mitogen-activated protein kinase 8/9 (Homo sapiens) (P45984 whole entry, looked up): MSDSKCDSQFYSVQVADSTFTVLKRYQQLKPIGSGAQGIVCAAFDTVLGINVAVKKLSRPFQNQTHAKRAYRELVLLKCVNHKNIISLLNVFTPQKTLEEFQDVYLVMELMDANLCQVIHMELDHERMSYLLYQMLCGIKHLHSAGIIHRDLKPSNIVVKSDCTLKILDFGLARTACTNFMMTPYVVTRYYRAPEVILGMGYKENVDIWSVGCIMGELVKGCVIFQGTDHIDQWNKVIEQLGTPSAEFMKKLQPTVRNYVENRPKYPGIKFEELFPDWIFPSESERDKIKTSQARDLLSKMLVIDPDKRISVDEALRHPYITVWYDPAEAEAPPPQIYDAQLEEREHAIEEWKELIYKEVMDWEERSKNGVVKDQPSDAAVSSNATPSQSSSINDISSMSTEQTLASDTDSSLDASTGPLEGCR

- Activity [2]: Dose-dependent effect
- inhibition [3]: Active
- inhibition [4]: inactive
SMILES: COc1cc(/C=C2\CN(C)C/C(=C\c3cc(OC)c(OC)c(OC)c3)C2=O)cc(OC)c1OC
- IC50 (NCI-H460): 1000 nM
- IC50 (NCI-H1650): 1500 nM
- log(RatioIC50) [1]: 1.42
- Activity (A549 [5]): inactive
- inhibition (INH) (A549 [6]): 63%
- inhibition (INH) (A549 [7]): 82%
- inhibition (INH) (A549 [8]): 97%
- inhibition at 0.5 µM (A549 [9]): 18%
- Activity (A549 [10]): inactive
